Series [1] has as its system SARS-CoV-2. The series is described as follows: Antiviral activity against SARS-COV 2 infected in human Calu-3 cells assessed as inhibition of viral replication after 48 hrs by qRT-PCR analysis. Type of series: functional, organism-based. As to conditions: Severe acute respiratory syndrome coronavirus 2, Calu-3, 48 h.
Series [2] has as its system SARS-CoV-2. Put plainly: Antiviral activity against SARS-COV 2 infected in African green monkey Vero E6 cells assessed as inhibition of viral replication after 48 hrs by qRT-PCR analysis. Format: functional, organism-based. The note with it: Severe acute respiratory syndrome coronavirus 2, Vero C1008, 48 h.
In series [3] the test system is SARS-CoV-2. The series is described as follows: Antiviral activity against SARS-COV 2 infected in human Caco-2 cells assessed as inhibition of viral replication after 48 hrs by qRT-PCR analysis. Format: functional, organism-based. The note with it: Severe acute respiratory syndrome coronavirus 2, Caco-2, 48 h. In general terms: Quantitative PCR measures a nucleic acid by following its amplification.

For series [4], the system named is Vero C1008. The series is described as follows: Cytotoxicity against African green monkey Vero cells assessed as reduction in cell viability upto 50 uM measured for 48 hrs by CCK8 assay. Format: toxicity, cell-based. The note with it: chlorocebus sabaeus, vero c1008, 48 h. In short, it runs like this: (§1)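 Vero E6, Calu-3 or Caco-2 cells were seeded at 20 000/well. They were exposed to 0, 0.01, 0.1, 1, 5, 10 or 50 μM compound for 48 h, and viability was read by CCK-8.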
(Tetrazolium dyes change colour on reduction, which living cells bring about.)

Series [5] deals with Calu-3. Put plainly: Cytotoxicity against human Calu-3 cells assessed as reduction in cell viability upto 50 uM measured for 48 hrs by CCK8 assay. Type of series: toxicity, cell-based. The note with it: calu-3, 48 h. Put shortly: as §1
Series [6] deals with Caco-2. Put plainly: Cytotoxicity against human Caco-2 cells assessed as reduction in cell viability upto 50 uM measured for 48 hrs by CCK8 assay. Format: toxicity, cell-based. As to conditions: caco-2, 48 h. In short, it runs like this: as §1
Series [7] is described as follows: AUC(0 to t) in Sprague-Dawley rat at 30 mg/kg, iv measured over 48 hrs by HPLC/MS analysis. Format: ADME, organism-based. Set-up: dose 30 mg/kg, time 48 hrs, route iv. The note with it: in vivo.
A short description of series [8]: AUC(0 to t) in Sprague-Dawley rat at 30 mg/kg, ig measured over 48 hrs by HPLC/MS analysis. Type of series: ADME, organism-based. Set-up: dose 30 mg/kg, time 48 hrs, route ig. The note with it: in vivo, po.
A short description of series [9]: Tmax in Sprague-Dawley rat at 30 mg/kg, iv measured over 48 hrs by HPLC/MS analysis. Format: ADME, organism-based. The note with it: in vivo.
A short description of series [10]: Tmax in Sprague-Dawley rat at 30 mg/kg, ig measured over 48 hrs by HPLC/MS analysis. Type of series: ADME, organism-based. As to conditions: in vivo, po.
Series [11] can be described thus: Cmax in Sprague-Dawley rat at 30 mg/kg, iv measured over 48 hrs by HPLC/MS analysis. Type of series: ADME, organism-based. Also on record: dose 30 mg/kg, time 48 hrs, route iv. As to conditions: in vivo.
Series [12] in a line: Oral bioavailability in Sprague-Dawley rat at 30 mg/kg measured over 48 hrs by HPLC/MS analysis. As to conditions: in vivo. Type of series: ADME, organism-based.
Series [13] deals with SARS-CoV-2. Put plainly: Antiviral activity against SARS-CoV-2 infected in AAV-human ACE2 transduced BALB/c mouse assessed as viral clearance in lungs at 25 mg/kg/day, ip administered 1 day prior to viral infection and measured after 2 days post infection by focus forming assay. As to conditions: Severe acute respiratory syndrome coronavirus 2, time 3.0 day. Format: functional, organism-based.

Series [14] in a line: Toxicity AAV-human ACE2 transduced BALB/c mouse infected with SARS-COV2 assessed as loss of body weight at 25 mg/kg/day, ip administered 1 day prior to viral infection and treated for 8 days. Type of series: organism-based. The note with it: in vivo, 192 h, time 8 day.
Series [15] in a line: Toxicity in BALB/c mouse infected with MHV-A59 assessed as change in body weight at 100 mg/kg, ip administered at 0.5 hrs post infection followed by 50 mg/kg administered daily measured upto 14 days. As to conditions: in vivo, 336 h, time < 14 day. Type of series: organism-based. In short, it runs like this: (§2)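 MHV-A59-infected male BALB/c mice (3–4 weeks) were dosed 100 mg/kg IG or IP at 0.5 hpi, then 50 mg/kg daily for 4 d. Uninfected drug-treated and PBS-only groups served as controls. Body weight was recorded daily for 14 d, N = 8 per group.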

The test system of series [16] is Murine hepatitis virus. The series is described as follows: Antiviral activity against MHV-A59 infected in BALB/c mouse assessed as improvement in survival at 100 mg/kg, ig administered at 0.5 hrs post infection followed by 50 mg/kg administered daily measured upto 14 days. Format: functional. As to conditions: time <= 14 day. In short, it runs like this:
(§3)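 Male SPF BALB/c mice, 3–4 weeks old, were inoculated intranasally with 30 μL MHV-A59 in PBS (TCID50 10^-7.125/100 μL). They received 100 mg/kg IG or IP at 0.5 hpi, then 50 mg/kg once daily for the next 4 d. Untreated infected controls received PBS. Survival was followed for 14 d, N = 8 per group.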

Series [17] deals with Murine hepatitis virus. The series is described as follows: Antiviral activity against MHV-A59 infected in BALB/c mouse assessed as improvement in survival at 100 mg/kg, ip administered at 0.5 hrs post infection followed by 50 mg/kg administered daily measured upto 14 days. As to conditions: time <= 14 day. Format: functional. Put shortly:
as §3

The subject of series [18] is Murine hepatitis virus. Put plainly: Antiviral activity against MHV-A59 infected in BALB/c mouse assessed as reduction in viral titer in liver at 100 mg/kg, ig administered at 0.5 hrs post infection followed by 50 mg/kg administered daily measured upto 14 days by qRT-PCR analysis. Format: functional. Also on record: scale not given: the % may be the effect or the level left. As to conditions: time <= 14 day. In short, it runs like this: (§4)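 Male BALB/c mice were infected intranasally with MHV-A59 and dosed 100 mg/kg IG or IP at 0.5 hpi, then 50 mg/kg daily. Three mice per group were killed at 3 dpi. Liver RNA was extracted and viral load quantified by qRT-PCR against PBS-treated infected controls.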

The subject of series [19] is Murine hepatitis virus. The series is described as follows: Antiviral activity against MHV-A59 infected in BALB/c mouse assessed as reduction in viral titer in liver at 100 mg/kg, ip administered at 0.5 hrs post infection followed by 50 mg/kg administered daily measured upto 14 days by qRT-PCR analysis. Type of series: functional. Also on record: scale not given: the % may be the effect or the level left. The note with it: time <= 14 day. In short, it runs like this: as §4

Series [20] is described as follows: Toxicity in BALB/c mouse infected with MHV-A59 assessed as change in body weight at 100 mg/kg, ig administered at 0.5 hrs post infection followed by 50 mg/kg administered daily measured upto 14 days. Format: organism-based. As to conditions: in vivo, po, 336 h, time < 14 day. In short, it runs like this:
as §2

Series [21] can be described thus: AUC in human plasma at 3 to 225 mg, iv administered as 2 hr infusion. Format: ADME, organism-based. Also on record: time 2 hrs, route iv. The note with it: dose 3-225 mg.
Series [22] in a line: Half life in human plasma at 3 to 225 mg, iv administered as 2 hr infusion. Format: ADME, organism-based. As to conditions: dose 3-225 mg.

Calls of active or inactive are those of the source. The rule behind the calls is not given here. Some results are limits rather than exact numbers.

As for `N#C[C@@]1(c2ccc3c(N)ncnn23)O[C@H](CO)[C@@H](O)[C@H]1O` [GS-441524], the IC50 (in general, the point on the concentration scale where inhibition reaches its midpoint) in series [1] was 3210 nM; in series [2], 700 nM; in series [3] it was 3620 nM. For the same compound, the Activity entry is “Non-Toxic” in series [4]; “Non-Toxic” in series [5]; “Non-Toxic” in series [6]; “Non-Toxic” in [14]; “Toxic” in series [15]; 100% in series [16]. The Activity in [17] is on record as 100%; in series [18], 99.9%; in series [19] it was 99.9%; in [20], “Toxic”. Also, the AUC(0-t) (in general, the area under the concentration-time curve up to a stated or last time point) at 48 h in series [7] came to 592000 ng·h/mL; in [8], 28700 ng·h/mL. In addition, the figures for the Tmax in series [9] and in [10] were 6 min and 56.4 min, respectively. The concentration in [11] peaked (Cmax) at 164 µg/mL. In series [12], the bioavailability (usually the share of a dose that reaches the circulation, judged against a reference dose that is usually intravenous) turned out to be 4.84%. Moreover, in [13], the result was Active. Besides, the AUC – broadly, concentration integrated over time – at 2 h in [21] was determined as 2230 ng·h/mL.
For `CCC(CC)COC(=O)[C@H](C)N[P@](=O)(OC[C@H]1O[C@@](C#N)(c2ccc3c(N)ncnn23)[C@H](O)[C@@H]1O)Oc1ccccc1`, the IC50 in series [1] is 650 nM; in [2] it was 1350 nM; in series [3], 580 nM. Further, in series [21], the exposure (AUC) at 2 h is 1590 ng·h/mL. For the same compound, the half-life (usually the time in which the quantity being followed falls by half) in series [22] was less than 60 min.

For the origin of these results see ChEMBL document CHEMBL5154633 (J Med Chem, 2022).
